This is an account of results in ChEMBL document CHEMBL1151764, “Search for inhibitors of bacterial and human protein kinases among derivatives of diazepines[1,4] annelated with maleimide and indole cycles” (J Med Chem, 2008).

Assay [1] concerns the target T1, Cyclin-dependent kinase 2 (Homo sapiens, UniProt P24941). As to the kind of experiment: Inhibition of human CDK2/Cyc2.
In assay [2] the test system is Streptomyces coelicolor. The assay is described as follows: Inhibition of aph8 phosphorylation in Streptomyces coelicolor cell lysate assessed as [32Pi] incorporation into aph8 at 500 nM by microplate scintillation counter relative to control. Details: scale not given: the % may be the effect or the level left. The method, boiled down: (§1)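 Radiometric in vitro assay of actinobacterial protein kinases. Kinases incubated under standard conditions with [γ-³²P]ATP and aphVIII as substrate, with or without modulators or inhibitors. Read-out was incorporation of the γ-phosphoryl residue into aphVIII.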

Assay [3] concerns Streptomyces coelicolor. The assay is described as follows: Inhibition of Ca(2+))/phosphatidylserine/diacylglycerol-dependent aph8 phosphorylation in Streptomyces coelicolor cell lysate assessed as [32Pi] incorporation into aph8 at 500 nM by microplate scintillation counter relative to control. Details: scale not given: the % may be the effect or the level left. The method, boiled down:
as §1

Assay [4] concerns Streptomyces coelicolor. As to the kind of experiment: Inhibition of aph8-induced kanamycin phosphorylation in Streptomyces coelicolor cell lysate assessed as [32Pi] incorporation into kanamycin at 10 uM by microplate scintillation counter relative to control. Details: scale not given: the % may be the effect or the level left.
Assay [5] has as its system Streptomyces lividans. The assay is described as follows: Inhibition of aph8 positive Streptomyces lividans at 25 uM after 20 hrs by paper disk method. The format is functional. The settings on record: read-out: IZ. The method, boiled down: (§2)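 Test culture was Streptomyces lividans carrying plasmid pSU23 with the aphVIII gene, whose kanamycin-inactivating activity depends on Ser/Thr kinase phosphorylation. Paper disks (7 mm) held kanamycin (5 µg/disk) plus test compound at subtoxic amounts, about half the minimal growth-inhibitory dose. Disks went on plates of log-phase cells at 28 °C for 20 h. Read-out was lysis zone diameter.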

For assay [6], the system named is Streptomyces lividans. As to the kind of experiment: Inhibition of aph8 positive Streptomyces lividans at 50 uM after 20 hrs by paper disk method. As to conditions: read-out: IZ. The class given is functional. The method, boiled down: as §2
The subject of assay [7] is Streptomyces lividans. The assay is described as follows: Inhibition of aph8 positive Streptomyces lividans at 100 uM after 20 hrs by paper disk method. The settings on record: read-out: IZ. The class given is functional. The method, boiled down: as §2
Assay [8] deals with Streptomyces lividans. As to the kind of experiment: Inhibition of aph8 positive Streptomyces lividans at 200 uM after 20 hrs by paper disk method. The format is functional. The settings on record: read-out: IZ. An outline of the steps: as §2
The test system of assay [9] is Streptomyces lividans. As to the kind of experiment: Inhibition of aph8 positive Streptomyces lividans at 400 uM after 20 hrs by paper disk method. The class given is functional. As to conditions: read-out: IZ. An outline of the steps:
as §2

In assay [10] the target is T1, Cyclin-dependent kinase 2. As to the kind of experiment: Inhibition of human CDK2/CycA.
The test system of assay [11] is Streptomyces lividans. The assay is described as follows: Inhibition of aph8 positive Streptomyces lividans at 5 uM after 20 hrs by paper disk method. The format is functional. The settings on record: read-out: IZ. The method, boiled down: as §2
The subject of assay [12] is Streptomyces lividans. As to the kind of experiment: Inhibition of aph8 positive Streptomyces lividans at 10 uM after 20 hrs by paper disk method. The settings on record: read-out: IZ. The format is functional. An outline of the steps: as §2
Assay [13] relates to Streptomyces lividans. As to the kind of experiment: Inhibition of aph8 positive Streptomyces lividans at 20 uM after 20 hrs by paper disk method. The format is functional. The settings on record: read-out: IZ. An outline of the steps:
as §2

For assay [14], the system named is Streptomyces lividans. The assay is described as follows: Inhibition of aph8 positive Streptomyces lividans at 40 uM after 20 hrs by paper disk method. The class given is functional. As to conditions: read-out: IZ. The method, boiled down: as §2
Assay [15] relates to Streptomyces lividans. The assay is described as follows: Inhibition of aph8 positive Streptomyces lividans at 80 uM after 20 hrs by paper disk method. The class given is functional. As to conditions: read-out: IZ. An outline of the steps: as §2
The test system of assay [16] is Streptomyces lividans. As to the kind of experiment: Inhibition of aph8 positive Streptomyces lividans at 75 uM after 20 hrs by paper disk method. The class given is functional. As to conditions: read-out: IZ. The method, boiled down:
as §2

In assay [17] the test system is Streptomyces lividans. The assay is described as follows: Inhibition of aph8 positive Streptomyces lividans at 150 uM after 20 hrs by paper disk method. The class given is functional. As to conditions: read-out: IZ. The method, boiled down: as §2
The subject of assay [18] is Streptomyces lividans. The assay is described as follows: Inhibition of aph8 positive Streptomyces lividans at 300 uM after 20 hrs by paper disk method. The class given is functional. As to conditions: read-out: IZ. The method, boiled down:
as §2

For assay [19], the system named is Streptomyces lividans. The assay is described as follows: Inhibition of aph8 positive Streptomyces lividans at 600 uM after 20 hrs by paper disk method. The format is functional. As to conditions: read-out: IZ. The method, boiled down:
as §2

Assay [20] has as its system Streptomyces lividans. As to the kind of experiment: Inhibition of aph8 positive Streptomyces lividans at 1200 uM after 20 hrs by paper disk method. The format is functional. The settings on record: read-out: IZ. The method, boiled down: as §2

With `N=C(N)SCCCN1C(=O)C2=C(C1=O)n1ccc3cccc(c31)C1Cc3ccccc3N21` (stereo unspecified), inhibition in assay [1] was half-maximal at 4.3 µM (IC50).
In the case of `O=C(O)CN(CCOCCOCCN(CC(=O)O)CC(=O)O)CC(=O)O`, the Activity in the assay with Streptomyces coelicolor [2] was 94%.
On to `CCN(CC)Cc1cn2c3c(cccc13)C1Cc3ccccc3N1C1=C2C(=O)N(C)C1=O` (stereo unspecified), for which the Activity in the assay on Streptomyces coelicolor [3] came out at 94%; in the assay with Streptomyces coelicolor [4] it was 93%. Besides, the zone of inhibition at 25 µM in the assay on Streptomyces lividans [5] was determined as 0 mm. Besides, in the assay with Streptomyces lividans [6], the zone of inhibition at 50 µM amounted to 0 mm. In addition, the zone of inhibition at 100 µM with Streptomyces lividans [7] was 7.5 mm. In addition, the zone of inhibition at 200 µM in the assay with Streptomyces lividans [8] came out at 12 mm. The zone of inhibition at 400 µM with Streptomyces lividans [9] was 14 mm.
Compound `O=C1C2=C(C(=O)N1CCCSC1=NCCN1)n1ccc3cccc(c31)C1Cc3ccccc3N21` (stereo unspecified) returned an IC50 in assay [10] of 7.7 µM.
Take `CCN(CC)CCCN1C(=O)C2=C(C1=O)n1ccc3cccc(c31)C1Cc3ccccc3N21` (stereo unspecified): the Activity in the assay with Streptomyces coelicolor [4] worked out at 94%. In addition, the zone of inhibition at 5 µM in the assay on Streptomyces lividans [11] came out at 0 mm. In addition, in the assay with Streptomyces lividans [12], the zone of inhibition at 10 µM turned out to be 0 mm. Besides, in the assay with Streptomyces lividans [13], the zone of inhibition at 20 µM is 7.5 mm. The zone of inhibition at 40 µM in the assay with Streptomyces lividans [14] came to 9 mm. Besides, in the assay with Streptomyces lividans [15], the zone of inhibition at 80 µM turned out to be 11 mm.
Consider `CN1C(=O)C(c2c[nH]c3ccccc23)=C(c2c[nH]c3ccccc23)C1=O`, for which the Activity in the assay on Streptomyces coelicolor [3] was determined as 206%; in the assay on Streptomyces coelicolor [4], 89%.
Consider `CCNC(=N)SCCCN1C(=O)C2=C(C1=O)n1ccc3cccc(c31)C1Cc3ccccc3N21` (stereo unspecified), for which the IC50 in [10] stood at 6.8 µM.
Take `CN(C)CCCn1cc(C2=C(c3c[nH]c4ccccc34)C(=O)NC2=O)c2ccccc21` [GF-109203]: the Activity was 152% with Streptomyces coelicolor [3] and 95% with Streptomyces coelicolor [4]. Moreover, the zone of inhibition at 75 µM in the assay with Streptomyces lividans [16] was 0 mm. In addition, in the assay on Streptomyces lividans [17], the zone of inhibition at 150 µM was 0 mm. In the assay with Streptomyces lividans [18], the zone of inhibition at 300 µM was found to be 7.5 mm. For the same compound, the zone of inhibition at 600 µM in the assay with Streptomyces lividans [19] was found to be 9 mm. The zone of inhibition at 1200 µM in the assay with Streptomyces lividans [20] is 10 mm.

In general, IC50 refers to the concentration that gives 50% inhibition.
